Hits are enriched below; roughly 1.6% of the tested compounds scored in any of these assays.
UBC13 inh: inhibitors of human UBC13 polyubiquitin chain formation; P61088; TR-FRET; hit rate 0.47% among 330,000; inhibition, % at 20 µM; in the data active means inhibition above about 45%, passing the limit was not always enough; inconclusive means no clear call, values can overlap the other calls
RAD52 anneal inh: blocks human RAD52 DNA annealing; P43351; recombinant RAD52 DNA annealing, FRET fluorescence; inhibition, % at 18.7 µM; hit rate 0.46% among 360,000;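 active means every replicate showing at least 50% inhibition; inconclusive means mean inhibition at least 50% but not in every replicate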
Apaf-1 inh: blocks human Apaf-1 apoptosome activity. hit rate 0.71% among 330,000. AID 489030. O14727. inhibition, % at 20 µM. reconstituted apoptosome caspase-3 activity, DEVD-Rh110 fluorescence; active means inhibition of at least 40% at 20 µM
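Material: cell-free apoptosome with Apaf-1, procaspase-3 and caspase-9; Buffer or medium: Hepes pH 7.5 with detergent and BSA; Reagent: cytochrome c trigger plus (Z-DEVD)2-Rh110 caspase-3 substrate; Times: compound with Apaf-1, dATP, procaspase-3 30 min, then 50 min reaction, room temperature; Technique: Rh110 fluorescence intensity.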
RAD54 inh: RAD54 (human) branch migration inhibition; Q92698; RAD54 Holliday junction branch migration, FAM/BHQ fluorescence; inhibition, % at 10.4 µM; hit rate 0.14% among 360,000; AID 602329;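 active means mean normalized replicate activity at least 40 and at least half of replicates scoring 40 or more; inconclusive means only one of the two criteria met; inactive means mean below 40 and under half of replicates reaching 40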;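 further: inhibitors cause a drop in the FAM fluorescence signal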
Target sequence (Q92698 whole entry, looked up): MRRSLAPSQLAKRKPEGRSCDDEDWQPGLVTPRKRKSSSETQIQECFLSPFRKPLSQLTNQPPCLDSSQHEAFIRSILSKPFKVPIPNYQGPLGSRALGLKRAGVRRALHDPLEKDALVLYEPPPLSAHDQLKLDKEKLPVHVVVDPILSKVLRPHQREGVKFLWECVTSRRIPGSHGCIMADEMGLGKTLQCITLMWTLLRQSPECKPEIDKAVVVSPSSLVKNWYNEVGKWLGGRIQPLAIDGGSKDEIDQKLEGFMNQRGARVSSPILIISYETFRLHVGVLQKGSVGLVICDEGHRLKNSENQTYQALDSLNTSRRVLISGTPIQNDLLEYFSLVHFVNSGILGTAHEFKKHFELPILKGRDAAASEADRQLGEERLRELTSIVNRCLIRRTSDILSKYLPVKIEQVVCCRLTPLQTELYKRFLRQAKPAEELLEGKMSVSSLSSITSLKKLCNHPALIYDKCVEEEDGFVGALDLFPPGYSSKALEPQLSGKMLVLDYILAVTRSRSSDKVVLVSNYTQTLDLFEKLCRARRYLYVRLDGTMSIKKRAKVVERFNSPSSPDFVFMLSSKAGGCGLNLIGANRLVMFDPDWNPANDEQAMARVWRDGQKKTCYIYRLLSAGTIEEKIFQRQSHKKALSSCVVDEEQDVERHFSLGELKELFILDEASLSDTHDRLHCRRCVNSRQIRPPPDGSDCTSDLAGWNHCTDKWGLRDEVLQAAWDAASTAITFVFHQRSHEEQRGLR
DNA FID counter: displaces DNA intercalator in HCV helicase counter-screen; DNA fluorescent intercalator displacement, fluorescence; inhibition, % at 7.9 µM; hit rate 0.17% among 290,000; in the data active means inhibition above about 37%;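 further: higher means more ethidium bromide displaced from hairpin DNA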
Neddyl block: cullin neddylation inhibition. AID 651699. calls only at 25 µM. TR-FRET cullin neddylation, biochemical. P61081+Q13564. hit rate 0.58% among 360,000; in the data active means inhibition above about 36%
DNA binding: binds DNA, flagging false Rad54 inhibitor hits. shares compounds with RAD54 inh. Acridine orange-DNA displacement, fluorescence polarization, 20 min. AC50, µM (doses to about 35 µM). hit rate 8% among 460. AID 651673;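 active means signal drop giving an AC50 within twice the top valid tested concentration of each sample, actives reach about 35 µM in these data; inactive means activity opposite to expected, plus the rest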;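 further: polarization loss reports compound binding to salmon sperm DNA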
Neddyl inh conf: cullin neddylation inhibition, confirmation; AID 652217; hit rate 13% among 1,800; TR-FRET cullin neddylation biochemical assay; shares compounds with Neddyl block; calls only at 25 µM; in the data active means inhibition above about 40%;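 further: neddylation substrate is the cullin 1 ring ligase complex with SKP2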
DNA binder FP: counter-screen for RAD52 inhibitors: DNA binding compounds; shares compounds with RAD52 anneal inh; AID 652128; hit rate 8% among 1,000; Salmon sperm DNA/acridine orange FP displacement; AC50, µM;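 active means fitted half-maximal concentration for signal loss at or below twice the highest dose tested, in every separate run, actives reach about 64 µM in these data; inconclusive means runs disagree, or flat partial signal loss, or poor fit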
Of the large screens only hits and unclear results are named; the others gave an inactive call (follow-up assays come after a bar, where shown).

CCN1CCN(c2cc(C)c3cc(NC(=S)NCc4cccs4)ccc3n2)CC1	RAD52 anneal inh 50 | DNA binder FP inactive
COC(=O)c1c(C)[nH]c(C(=O)COc2ccc3ccc(=O)oc3c2)c1C	none (no result: DNA FID counter)
COc1ccc(C2C3=C(CC(C)(C)CC3=O)Nc3c2c(=O)[nH]c2nc(C)nn32)cc1 (stereo not drawn)	Neddyl block active (no result: RAD52 anneal inh) | Neddyl inh conf active
CN(C)CCCNc1nc2cc(-c3cnn(Cc4ccccc4)c3)sc2c(=O)n1C	RAD52 anneal inh 59 (no result: UBC13 inh, Apaf-1 inh, DNA FID counter) | DNA binder FP inactive
Cc1ccc2nc3c(c(N)c2c1)CCN3C	RAD54 inh 61, DNA FID counter 42 | DNA binding inactive | DNA binder FP inactive
Cc1cccc(-c2cc(N3CCCN(C)CC3)n3nccc3n2)c1	RAD52 anneal inh 103, RAD54 inh inconclusive (not shown: UBC13 inh, Apaf-1 inh, DNA FID counter, Neddyl block) | DNA binding inactive | DNA binder FP inactive
COc1ccc(C)c2sc(N(CCN(C)C)C(=O)c3ccc4ccccc4c3)nc12	RAD52 anneal inh 73, RAD54 inh 52 | DNA binding inactive | DNA binder FP inactive
O=C(NCC1CCCO1)c1cc2ccccc2cc1O (stereo not drawn)	none (no result: DNA FID counter)
C[C@@H]1CCCCO[C@H](CN(C)C)[C@@H](C)CN([C@H](C)CO)C(=O)c2cc(NC(=O)Nc3ccc(C(F)(F)F)cc3)ccc2O1	none (no result: UBC13 inh, Apaf-1 inh, DNA FID counter, Neddyl block)
O=c1[nH]c2cc3c(cc2cc1CN(Cc1cccs1)Cc1nnnn1Cc1ccco1)OCCO3	Neddyl block active (no result: RAD52 anneal inh, RAD54 inh) | Neddyl inh conf inactive
COc1ccc2oc3cc(NCCN(C)C)ccc3c(=O)c2c1	RAD52 anneal inh 79, RAD54 inh 86 (no result: UBC13 inh, Apaf-1 inh, DNA FID counter) | DNA binding inactive | DNA binder FP inactive
C[C@H]1CCCCO[C@H](CN(C)C(=O)c2ccccc2)[C@@H](C)CN([C@@H](C)CO)C(=O)c2cc(NC(=O)CCC(F)(F)F)ccc2O1	none (no result: UBC13 inh, Apaf-1 inh, DNA FID counter, Neddyl block)
CN1CCCN(c2cc(-c3ccc4ccccc4c3)nc3ccnn23)CC1	RAD52 anneal inh 104, RAD54 inh 64, Neddyl block active (no result: UBC13 inh, Apaf-1 inh, DNA FID counter) | DNA binding inactive | DNA binder FP inactive
Cc1ccc(F)cc1-c1cc2nc(NCCCN(C)C)n(C)c(=O)c2s1	RAD52 anneal inh 56 (no result: UBC13 inh, Apaf-1 inh, DNA FID counter) | DNA binder FP inactive
O=C1NC(=O)c2cc3ccccc3cc21	Neddyl block active (no result: DNA FID counter) | Neddyl inh conf active
CN(C)c1ccc2c(c1)[C@@H]1C[C@@H](CC(=O)NCc3ccc4c(c3)OCO4)O[C@H](CO)[C@@H]1O2	none (no result: UBC13 inh, Apaf-1 inh, DNA FID counter, Neddyl block)
COc1ccccc1N(C(=O)c1snc(C(N)=O)c1N)C(C(=O)NCc1ccccc1)c1ccc(O)cc1 (stereo not drawn)	none (not shown: Neddyl block)
CN(C)C(=O)C[C@H]1CC[C@H]2[C@H](COc3ccc(NC(=O)NCc4ccccc4)cc3C(=O)N2C)O1	none (no result: UBC13 inh, RAD52 anneal inh, Apaf-1 inh, DNA FID counter, Neddyl block)
O=[n+]1cc(-c2cc3ccccc3o2)n([O-])c2c1CCCC2	Neddyl block active (no result: RAD52 anneal inh, DNA FID counter) | Neddyl inh conf inactive
Nc1c2ccccc2nc2ccccc12	RAD52 anneal inh 98, RAD54 inh 121, DNA FID counter 51 (not shown: Neddyl block) | DNA binding 26µM | DNA binder FP 33µM
Cc1cccn2c(=O)c3cc(C(=O)NCc4ccccc4)c(=N)n(CCCN4CCOCC4)c3nc12	RAD54 inh 61 (not shown: UBC13 inh, Apaf-1 inh, DNA FID counter, Neddyl block) | DNA binding inactive
O=C(Nc1cccc(-c2cn3ccccc3n2)c1)c1cnccn1	none (no result: RAD52 anneal inh)
CN(C)CCCNc1ncnc2sc(-c3ccccc3)cc12	RAD52 anneal inh 68, RAD54 inh 64 | DNA binding inactive | DNA binder FP inconclusive
COc1ccc2[nH]c(=O)c(CN(Cc3nnnn3Cc3ccc(F)cc3)CC3CCCO3)cc2c1 (stereo not drawn)	Neddyl block active (no result: RAD52 anneal inh, RAD54 inh) | Neddyl inh conf inactive
CCN1CCN(CCCNC(=O)c2cc3cc4ccc(OC)cc4nc3o2)CC1	RAD54 inh 56 (not shown: RAD52 anneal inh, Neddyl block) | DNA binding inactive
CN(C)CCCNc1c2c(nc3ccccc13)CCC2	RAD52 anneal inh 78, RAD54 inh 67, DNA FID counter 53 | DNA binding inactive | DNA binder FP inactive
COc1ccc2c3c(n(C)c2c1)[C@@H](CO)N(CC1CC1)CC31CN(C(C)=O)C1	none (no result: UBC13 inh, Apaf-1 inh, RAD54 inh, DNA FID counter, Neddyl block)
O=C(C1CCOCC1)N1CC[C@@H]2[C@H]1c1cc(Br)ccc1N[C@@H]2CO	none (no result: UBC13 inh, Apaf-1 inh, DNA FID counter, Neddyl block)
COc1ccccc1C(=O)Nc1ccc2oc(-c3ccc(F)cc3)nc2c1	none (no result: RAD52 anneal inh)
CO[C@H]1CN(C)C(=O)c2ccc(NC(C)=O)cc2OC[C@H](C)N(Cc2cc(F)ccc2F)C[C@H]1C	none (no result: UBC13 inh, Apaf-1 inh, DNA FID counter, Neddyl block)
O=C(C[C@H]1C=C[C@H](NS(=O)(=O)c2ccc(F)cc2)[C@@H](CO)O1)NCCN1CCCCC1	none (no result: UBC13 inh, Apaf-1 inh, DNA FID counter, Neddyl block)
O=C(COc1ccccc1F)N1N=C(c2cccs2)CC1c1ccco1 (stereo not drawn)	Neddyl block active (no result: RAD54 inh, DNA FID counter) | Neddyl inh conf inactive
c1ccc(-c2nc(NCCCn3ccnc3)c3oc4ccccc4c3n2)cc1	RAD54 inh inconclusive | DNA binding inactive
CO[C@@H]1CN(C)C(=O)c2ccc(NC(=O)C3CCOCC3)cc2OC[C@@H](C)N(CC2CCCCC2)C[C@H]1C	none (no result: UBC13 inh, Apaf-1 inh, DNA FID counter, Neddyl block)
Nc1c(C(=O)Nc2ccc3c(c2)OCCO3)nnn1Cc1cccc(Cl)c1	none (no result: RAD54 inh, DNA FID counter)
CN(C)CCNc1cc(-c2ccncc2)nc2ccccc12	RAD52 anneal inh 80, RAD54 inh 57, DNA FID counter 77 | DNA binding inactive | DNA binder FP inactive
C/C=C/c1ccc([C@@H]2[C@@H](CO)N3C(=O)CN(C(=O)c4ccncc4)C[C@H]23)cc1	none (no result: UBC13 inh, Apaf-1 inh, RAD54 inh, DNA FID counter, Neddyl block)
CCN(CC)CCNC(=O)c1ccc(NC(=O)c2cc(-c3ccco3)nc3ccccc23)cc1	Neddyl block active | Neddyl inh conf inactive
COc1ccccc1Nc1c2ccccc2nc2ccccc12	RAD54 inh 59 | DNA binding inactive
CCc1nc(NCCCn2ccnc2)c2oc3ccccc3c2n1	none (no result: RAD52 anneal inh)
N=c1n(CCN2CCCCC2)c2ccccc2n1CC(=O)c1cccc([N+](=O)[O-])c1	RAD52 anneal inh 75, RAD54 inh 87 | DNA binding inactive | DNA binder FP inactive
Cc1cccc(-c2nc(NCCCN(C)C)c3ccccc3n2)c1	RAD52 anneal inh 84, RAD54 inh 82, DNA FID counter 63 | DNA binding inactive | DNA binder FP inactive
CNC[C@@H]1Oc2cc(C#CCN(C)C)ccc2S(=O)(=O)N([C@@H](C)CO)C[C@H]1C	none (no result: UBC13 inh, Apaf-1 inh, DNA FID counter, Neddyl block)
CCC(=O)Nc1c(-c2ccc(C)cc2)nc2ccc(C)cn12	Neddyl block active | Neddyl inh conf inactive
Cc1ccc2cc3cc(C(=O)NCCCN4CCCC4=O)oc3nc2c1	none (not shown: Neddyl block)
O=c1[nH]c2cc3c(cc2cc1CN(Cc1ccc2c(c1)OCO2)Cc1nnnn1CC1CCCO1)OCO3 (stereo not drawn)	Neddyl block active (no result: RAD52 anneal inh) | Neddyl inh conf inactive
Cc1ccc(-c2nc(NCCN(C)C)c3ccccc3n2)cc1	RAD52 anneal inh 71, RAD54 inh 78, DNA FID counter 71 | DNA binding inactive | DNA binder FP inactive
O=C1CN(Cc2ccc(F)cc2)C[C@@H]2[C@H](c3ccc(Br)cc3)[C@@H](CO)N12	none (no result: UBC13 inh, Apaf-1 inh, RAD54 inh, DNA FID counter, Neddyl block)
CN(C)CCCNc1nc2cc(-c3ccc(C(=O)N4CCN(C)CC4)cc3)sc2c(=O)n1C	RAD52 anneal inh 75, RAD54 inh inconclusive (no result: UBC13 inh, Apaf-1 inh, DNA FID counter) | DNA binding inactive
Cc1cccn2c(=O)c3cc(C(=O)NCCc4ccccc4)c(=N)n(CCCn4ccnc4)c3nc12	RAD54 inh 52 (not shown: RAD52 anneal inh, Neddyl block) | DNA binding inactive
